An excerpt weighted towards active compounds, which were near 3.9% of everything screened.
TMEM16A act – activators or potentiators of mouse TMEM16A chloride channel | B-score at 10 µM | 0.3% of 340,000 active | HEK293 TMEM16A/YFP-H148Q/I152L, iodide quench fluorescence; hits give low values | AID 623877 | Q8BHY3;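 active means fluorescence-ratio B-score plate-corrected deviation score at least 3 library SD below zero, with starting fluorescence score within 5 deviations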;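 further: channel opened by trigger with iodide after compound preincubation; score built on the fluorescence ratio of max minus min over baseline; more negative score means more quench and so TMEM16A activation or potentiation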
CRFBP-R2 agonist – CRF-BP/CRF-R2 complex agonism; HEK293 CRF-R2/CRF-BP, calcium dye fluorescence (FLIPR); percent of saturating CRF peptide response; activation, % at 13.2 µM; 0.46% of 350,000 active;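 active means activation of at least 50%, plus an integration ratio under a set limit after plate pattern correction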
TAAR1 antagonist – human TAAR1 antagonism; CHO RD-HGA16 TAAR1, Fluo-8 calcium fluorescence, antagonist; AID 624466; 1.5% of 360,000 active; inhibition, % at 3 µM; Q96RJ0;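 active means inhibition above a per-plate cutoff, the mean inhibition of test compounds on that plate plus 3 SD, cut at about 49% in these data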
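Test system: RD-HGA16 CHO cells with stable hTAAR1 and Gα16 / Probe or stimulus: EC80 β-phenethylamine stimulus / Times: seeding 17-24 h prior, 75-min 37 °C, 30-min RT dye loading / Detection: Fluo-8 calcium-sensitive fluorescence / Read-out basis: % inhibition scaled between DMSO and EC80 PEA controls / Repeats: singlicate, one well per test compound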
CRFR2-BP antag – CRF-BP/CRF-R2 complex antagonism | 0.59% of 350,000 active | HEK293 CRF-R2/CRF-BP, CRF-induced calcium fluorescence | inhibition, % at 11.8 µM;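 active means inhibition of the ligand-induced calcium signal above about 50% at the single tested concentration, limit read from the data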
TAAR1 ag – agonists of human TAAR1; Q96RJ0; CHO RD-HGA16 TAAR1, Fluo-8 calcium fluorescence; vehicle wells 0%, saturating PEA agonist 100%; activation, % at 3 µM; 0.99% of 360,000 active; AID 624467;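 active means activation above the mean activation of all test compounds in the run plus 3 SD, cut at about 38% in these data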
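Test system: RD-HGA16 (CHO) cells co-expressing Gα16 and hTAAR1 | Doses: Single dose, 3 µM | Schedule: 17-24 h seeding, 75 min 37 °C dye, 30 min RT | Evaluation: % activation from peak over basal fluorescence ratio, DMSO-to-PEA scaled | Technique: Kinetic Fluo-8 calcium fluorescence | Benchmarks: Low control DMSO, high control PEA (EC100)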
TMEM16A inh – mouse TMEM16A channel inhibition, primary screen; Q8BHY3; HEK293 TMEM16A/YFP iodide influx fluorescence, ionomycin; normalized B-score (activity score, 25-100; higher = stronger inhibition) at 10 µM; 1.2% of 310,000 active;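 active means ratio plate-corrected score three or more library SD toward inhibition, starting fluorescence score within five deviations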;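 further: score derived from kinetic fluorescence span divided by baseline fluorescence per well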
nonsel antag count – nonselective antagonist in TAAR1 antagonist counter-screen; shares compounds with TAAR1 antagonist; counterscreen cell line, calcium fluorescence, antagonist mode; inhibition, % at 3 µM; 77% of 2,400 active; AID 651780; in the data active means inhibition above about 22%;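 further: CHO-Ga16 host cells stimulated with ATP at an EC80 level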
TAAR1 ant conf – human TAAR1 antagonism, confirmed; shares compounds with TAAR1 antagonist; TAAR1-expressing cells, fluorescence antagonist read-out; inhibition, % at 3 µM; 40% of 2,400 active; AID 651785; in the data active means inhibition above about 49%;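 further: CHO-Ga16 host cells challenged with agonist PEA near its EC80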
Ga16 ag counter – nonselective Ga16 agonism, counter-screen. shares compounds with TAAR1 antagonist. Ga16-expressing cells, calcium fluorescence, agonist counterscreen. activation, % at 3 µM. 18% of 2,400 active. AID 651953; in the data active means activation above about 12%
TAAR1 ag counter – TAAR1 agonism, antagonist counter-screen; shares compounds with TAAR1 antagonist; hTAAR1 cell line, fluorescence activation, agonist mode; activation, % at 3 µM; 2% of 2,400 active; in the data active means activation above about 37%;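 further: CHO cells stably expressing TAAR1 with calcium dye readout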
Hits are given with their value.

Screening COc1cc(C)ccc1OCc1cc(C(=O)N2C[C@H]3CC[C@H]2C3)no1 returned TMEM16A act inactive, CRFBP-R2 agonist inactive, TAAR1 antagonist 102, CRFR2-BP antag inactive, TAAR1 ag inactive, TMEM16A inh inactive, nonsel antag count inactive, TAAR1 ant conf inactive, Ga16 ag counter inactive and TAAR1 ag counter inactive.
`COc1ccccc1NC(=O)C(C)OC(=O)C1CCN(S(=O)(=O)c2ccc(C)c(C)c2)CC1` (stereo unspecified) gave TMEM16A act inactive, CRFBP-R2 agonist inactive, TAAR1 antagonist inactive, CRFR2-BP antag inactive, TAAR1 ag inactive and TMEM16A inh inactive.
Screening O=C(NCc1ccccc1)c1ccc(Br)o1 returned TMEM16A act inactive, CRFBP-R2 agonist inactive, TAAR1 antagonist inactive, CRFR2-BP antag inactive, TAAR1 ag inactive and TMEM16A inh inactive.
For CCn1c(NC(=O)c2cccc(Cn3cc(Cl)cn3)c2)nc2ccccc21 the results were TMEM16A act inactive, CRFBP-R2 agonist inactive, TAAR1 antagonist 65.6, CRFR2-BP antag inactive, TAAR1 ag inactive, TMEM16A inh inactive, nonsel antag count 26.4, TAAR1 ant conf inactive, Ga16 ag counter inactive and TAAR1 ag counter inactive.
For CC1(C(=O)NS(=O)(=O)Cc2ccccc2C(F)(F)F)CCN1C(=O)C/C=C/c1ccccc1 (stereo unspecified) the results were TAAR1 antagonist inactive and TAAR1 ag inactive.
For CC(=O)N1c2c(cc(Br)cc2S(=O)(=O)NCc2cccnc2)CC1C (stereo unspecified) the results were TMEM16A act inactive, CRFBP-R2 agonist inactive, TAAR1 antagonist inactive, CRFR2-BP antag inactive, TAAR1 ag inactive and TMEM16A inh inactive.
`Cc1nc(-c2ccc(F)cc2)c(CC(=O)N2CCN(S(=O)(=O)c3cccc(Cl)c3)CC2)s1` gave TMEM16A act inactive, CRFBP-R2 agonist inactive, TAAR1 antagonist 51, CRFR2-BP antag inactive, TAAR1 ag inactive, TMEM16A inh inactive, nonsel antag count 25, TAAR1 ant conf inactive, Ga16 ag counter inactive and TAAR1 ag counter inactive.
O=C(Nc1ccc(Cn2cccn2)cc1)c1ccc(COc2ccccc2Br)cc1 was read as TMEM16A act inactive, CRFBP-R2 agonist inactive, TAAR1 antagonist 88, CRFR2-BP antag inactive, TAAR1 ag inactive, TMEM16A inh inactive, nonsel antag count 37, TAAR1 ant conf 66, Ga16 ag counter inactive and TAAR1 ag counter inactive.
`CC(=O)N1CCN(c2ccc(NCc3ccc(C)cc3)cc2)CC1` gave CRFBP-R2 agonist inactive, TAAR1 antagonist inactive, CRFR2-BP antag inactive, TAAR1 ag inactive and TMEM16A inh inactive.
Screening COc1ccccc1N1CCN(c2nc3ccccc3nc2C(C#N)C(=O)OC(C)C)CC1 (stereo unspecified) returned TMEM16A act inactive, CRFBP-R2 agonist inactive, TAAR1 antagonist 73, CRFR2-BP antag inactive, TAAR1 ag inactive, TMEM16A inh inactive, nonsel antag count inactive, TAAR1 ant conf inactive, Ga16 ag counter inactive and TAAR1 ag counter inactive.
`Cc1cnc(C)c(Nc2nc(C(N)Cc3ccccc3)cs2)n1` (stereo unspecified) gave TAAR1 antagonist inactive and TAAR1 ag inactive.
`COC(=O)[C@H]1C[C@H](C(=O)O)[C@@H](C)C1(C)C` gave TMEM16A act inactive, CRFBP-R2 agonist inactive, TAAR1 antagonist inactive, CRFR2-BP antag inactive, TAAR1 ag inactive and TMEM16A inh inactive.
Screening COc1ccc([C@H]2CC(=O)C=C(c3cccc(OC)c3)C2)cc1 returned TMEM16A act inactive, CRFBP-R2 agonist inactive, TAAR1 antagonist inactive, CRFR2-BP antag inactive and TAAR1 ag inactive.
Screening Cc1ccc(C)c(S(=O)(=O)N2CCN(C(=O)Cc3sc(C)nc3-c3ccc(F)cc3)CC2)c1 returned TMEM16A act inactive, CRFBP-R2 agonist inactive, TAAR1 antagonist 59, CRFR2-BP antag inactive, TAAR1 ag inactive, nonsel antag count 23, TAAR1 ant conf inactive, Ga16 ag counter inactive and TAAR1 ag counter inactive.
CC1Cc2ccccc2N1C(=O)c1cc2c(=O)n3ccccc3nc2n1C (stereo unspecified) was read as TMEM16A act inactive, CRFBP-R2 agonist inactive, TAAR1 antagonist 56, CRFR2-BP antag inactive, TAAR1 ag inactive, TMEM16A inh inactive, nonsel antag count 27, TAAR1 ant conf 49, Ga16 ag counter 12 and TAAR1 ag counter inactive.
`O=C(Cc1ccc(Cl)cc1Cl)Nc1cccc(S(=O)(=O)Nc2ccccc2F)c1` gave TMEM16A act inactive, CRFBP-R2 agonist inactive, TAAR1 antagonist inactive, CRFR2-BP antag inactive, TAAR1 ag inactive and TMEM16A inh inactive.
O=C1c2ccccc2C(Nc2ccc3c(c2)OCCO3)N1c1ccc(Cl)cn1 (stereo unspecified) was read as TMEM16A act inactive, CRFBP-R2 agonist inactive, TAAR1 antagonist 50.5, CRFR2-BP antag inactive, TAAR1 ag inactive, TMEM16A inh inactive, nonsel antag count 23.4, TAAR1 ant conf inactive, Ga16 ag counter inactive and TAAR1 ag counter inactive.
O=C(NCCc1c[nH]c2ccccc12)/C(=C\c1cccnc1)NC(=O)c1ccccc1Br was read as TMEM16A act inactive, CRFBP-R2 agonist inactive, TAAR1 antagonist 63, CRFR2-BP antag inactive, TAAR1 ag inactive, TMEM16A inh inactive, nonsel antag count 31, TAAR1 ant conf 53, Ga16 ag counter inactive and TAAR1 ag counter inactive.
For O=C(NCc1ccccc1)c1ccc(CS(=O)Cc2cccc(Cl)c2)o1 (stereo unspecified) the results were CRFBP-R2 agonist inactive, TAAR1 antagonist inactive, CRFR2-BP antag inactive and TAAR1 ag inactive.
`CCOC(=O)C(C(=O)OCC)N(C#N)c1nc(N(C)C)nc(N(C)C)n1` gave TMEM16A act inactive, CRFBP-R2 agonist inactive, TAAR1 antagonist inactive, CRFR2-BP antag inactive, TAAR1 ag inactive and TMEM16A inh inactive.
`O=C(CSc1ncnc2c1nnn2-c1ccc(F)cc1)NCc1ccco1` gave TMEM16A act inactive, CRFBP-R2 agonist inactive, TAAR1 antagonist 64, CRFR2-BP antag inactive, TAAR1 ag inactive, TMEM16A inh inactive, nonsel antag count inactive, TAAR1 ant conf inactive, Ga16 ag counter inactive and TAAR1 ag counter inactive.
